Results taken from PMC3286832 (Nature Communications, 2011).
Substitutions are numbered along the chain they refer to. Names and notes keep the numbering of the source.

Columns and labels:
GLP catalytic SET domain = GLP catalytic SET domain (Homo sapiens, UniProt Q9H9B1); experiment: In vitro methylation assay with GLP catalytic SET domain; assay type: biochemical; details: [methyl-3H]AdoMet, SDS–PAGE and fluorography / autoradiogram
Method in brief: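 E. coli-expressed hG9a or hGLP SET domain (1.6 μM) was incubated with 13.0 μM substrate (mDnmt3a N-terminal fragments or other GST-tagged proteins) and 2.8 μM [methyl-3H]AdoMet in 20 mM Tris–HCl pH 8.5 at 30 °C for 8 min. Products were resolved by SDS–PAGE and detected by fluorography/autoradiography.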

MPP8–W80A = experiment: GST pull-down of GLP–N with MPP8-W80A; assay type: binding; details: in vitro translated 35S–MPP8–W80A
Method in brief: (§1)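 GST–hGLP–N (residues 191–280, WT or K205R; 3 μg) was premethylated with 3 μg 6xHis–hGLP–SET (residues 955–1,298) and 1.5 mM AdoMet at 30 °C for 2 h. It was immobilised on glutathione agarose (4 °C, 1 h, 1 M NaCl buffer) and washed. Beads were incubated with in vitro translated 35S-labelled full-length MPP8 (WT or W80A) at 4 °C for 2 h, washed with 300 mM NaCl binding buffer, and analysed by SDS–PAGE autoradiography. Input was 5%.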

MPP8 = experiment: In vitro GST pull-down of GLP–N with in vitro translated MPP8; assay type: binding; details: GST–GLP–N (residues 191–280), in vitro translated 35S–MPP8, autoradiography
Method in brief: as §1

[1] = tested on: hDNMT3A K47 methylation in 293T cells; experiment: Methylation in 293T cells; assay type: cell-based, human; details: coexpression in 293T cells, metabolic labelling with 3H-Met or western blot
Method in brief: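 GLP stable knockdown 293T cells expressed Myc-hDNMT3A (WT or K47R), with or without Flag-GLP or G9a, for 36 h. Cells were starved 30 min in methionine-free medium with cycloheximide (100 μg ml−1) and chloramphenicol (40 μg ml−1), then labelled 4 h with 10 μCi ml−1 L-[methyl-3H]methionine. Myc-hDNMT3A was immunoprecipitated with anti-Myc, washed with 600 mM NaCl IPH buffer, and detected by autoradiography.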

[2] = tested on: MPP8–GLP interaction in 293T cells; experiment: Co-immunoprecipitation of MPP8 and GLP in 293T cells; assay type: cell-based, human
Method in brief: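 293T cells (parental, or MPP8 stable knockdown for the chromodomain W80A mutant) were cotransfected with Flag-MPP8 and HA-GLP (WT, K199R, K205R or K209R) for 48 h. Lysates were immunoprecipitated with 1 μg anti-HA or anti-Flag on protein-G agarose, washed with IPH containing 300 or 600 mM NaCl, and analysed by western blot. Input was 5%.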

B1: GLP–N: N-terminal fragment of GLP (residues 191–280) containing K205 (protein)
chain: LPAPGADVKVHRARKTMPKSVVGLHAASKDPREVREARDHKEPKEEINKNISDFGRQQLLPPFPSLHQSLPQNQCYMATTKSQTACLPFV
modifications: left off: GST, end not stated, kept
methylation by GLP (GLP catalytic SET domain): is methylated in vitro by recombinant GLP–SET domain | interaction with MPP8–W80A in GST pull-down (MPP8–W80A): no interaction was observed | interaction with MPP8 in GST pull-down (MPP8): a robust direct interaction between GLP–N and MPP8 was observed only when K205 methylation occurs

B2: GLP–N K205-methylated: GLP–N methylated in vitro at K205 (protein, UniProt Q9H9B1 191-280, looked up, fragment)
chain: B1 chain
modifications: K205 methylated
interaction with MPP8–W80A in GST pull-down (MPP8–W80A): no interaction was observed

B3: GLP–N K205R: methylation deficient K205R mutant of GLP–N (protein, UniProt Q9H9B1 191-280, looked up, variant K205R)
chain: B1 chain with K15R
methylation by GLP (GLP catalytic SET domain): completely abolishes this GLP-catalyzed methylation | interaction with MPP8–W80A in GST pull-down (MPP8–W80A): no interaction was observed | interaction with MPP8 in GST pull-down (MPP8): completely lost the interaction with MPP8

B4: G9a: H3K9 methyltransferase G9a (protein, UniProt Q96KQ7 2-1210, looked up)
Histone-lysine …: AAAAGAAAAAAAEGEAPAEMGALLLEKETRGATERVHGSLGDTPRSEETLPKATPDSLEPAGPSSPASVTVTVGDEGADTPVGATPLIGDESENLEGDGDLRGGRILLGHATKSFPSSPSKGGSCPSRAKMSMTGAGKSPPSVQSLAMRLLSMPGAQGAAAAGSEPPPATTSPEGQPKVHRARKTMSKPGNGQPPVPEKRPPEIQHFRMSDDVHSLGKVTSDLAKRRKLNSGGGLSEELGSARRSGEVTLTKGDPGSLEEWETVVGDDFSLYYDSYSVDERVDSDSKSEVEALTEQLSEEEEEEEEEEEEEEEEEEEEEEEEDEESGNQSDRSGSSGRRKAKKKWRKDSPWVKPSRKRRKREPPRAKEPRGVNGVGSSGPSEYMEVPLGSLELPSEGTLSPNHAGVSNDTSSLETERGFEELPLCSCRMEAPKIDRISERAGHKCMATESVDGELSGCNAAILKRETMRPSSRVALMVLCETHRARMVKHHCCPGCGYFCTAGTFLECHPDFRVAHRFHKACVSQLNGMVFCPHCGEDASEAQEVTIPRGDGVTPPAGTAAPAPPPLSQDVPGRADTSQPSARMRGHGEPRRPPCDPLADTIDSSGPSLTLPNGGCLSAVGLPLGPGREALEKALVIQESERRKKLRFHPRQLYLSVKQGELQKVILMLLDNLDPNFQSDQQSKRTPLHAAAQKGSVEICHVLLQAGANINAVDKQQRTPLMEAVVNNHLEVARYMVQRGGCVYSKEEDGSTCLHHAAKIGNLEMVSLLLSTGQVDVNAQDSGGWTPIIWAAEHKHIEVIRMLLTRGADVTLTDNEENICLHWASFTGSAAIAEVLLNARCDLHAVNYHGDTPLHIAARESYHDCVLLFLSRGANPELRNKEGDTAWDLTPERSDVWFALQLNRKLRLGVGNRAIRTEKIICRDVARGYENVPIPCVNGVDGEPCPEDYKYISENCETSTMNIDRNITHLQHCTCVDDCSSSNCLCGQLSIRCWYDKDGRLLQEFNKIEPPLIFECNQACSCWRNCKNRVVQSGIKVRLQLYRTAKMGWGVRALQTIPQGTFICEYVGELISDAEADVREDDSYLFDLDNKDGEVYCIDARYYGNISRFINHLCDPNIIPVRVFMLHQDLRFPRIAFFSSRDIRTGEELGFDYGDRFWDIKSKYFTCQCGSEKCKHSAEAIALEQSRLARLDPHPELLPELGSLPPVNT
methylation of hDNMT3A in cells [1]: markedly increased

B5: G9a double mutant (Y1067V/Y1154F): G9a double mutant coexpressed with hDNMT3A (protein, UniProt Q96KQ7 2-1210, looked up, variant Y1067V Y1154F)
Histone-lysine …: B4 Histone-lysine … with Y1066V, Y1153F
methylation of hDNMT3A in cells [1]: failed to methylate K47

B6: GLP: G9a-like protein, wild-type (protein)
chain: MAAADAEAVPARGEPQQDCCVKTELLGEETPMAADEGSAEKQAGEAHMAADGETNGSCENSDASSHANAAKHTQDSARVNPQDGTNTLTRIAENGVSERDSEAAKQNHVTADDFVQTSVIGSNGYILNKPALQAQPLRTTSTLASSLPGHAAKTLPGGAGKGRTPSAFPQTPAAPPATLGEGSADTEDRKLPAPGADVKVHRARKTMPKSVVGLHAASKDPREVREARDHKEPKEEINKNISDFGRQQLLPPFPSLHQSLPQNQCYMATTKSQTACLPFVLAAAVSRKKKRRMGTYSLVPKKKTKVLKQRTVIEMFKSITHSTVGSKGEKDLGASSLHVNGESLEMDSDEDDSEELEEDDGHGAEQAAAFPTEDSRTSKESMSEADRAQKMDGESEEEQESVDTGEEEEGGDESDLSSESSIKKKFLKRKGKTDSPWIKPARKRRRRSRKKPSGALGSESYKSSAGSAEQTAPGDSTGYMEVSLDSLDLRVKGILSSQAEGLANGPDVLETDGLQEVPLCSCRMETPKSREITTLANNQCMATESVDHELGRCTNSVVKYELMRPSNKAPLLVLCEDHRGRMVKHQCCPGCGYFCTAGNFMECQPESSISHRFHKDCASRVNNASYCPHCGEESSKAKEVTIAKADTTSTVTPVPGQEKGSALEGRADTTTGSAAGPPLSEDDKLQGAASHVPEGFDPTGPAGLGRPTPGLSQGPGKETLESALIALDSEKPKKLRFHPKQLYFSARQGELQKVLLMLVDGIDPNFKMEHQNKRSPLHAAAEAGHVDICHMLVQAGANIDTCSEDQRTPLMEAAENNHLEAVKYLIKAGALVDPKDAEGSTCLHLAAKKGHYEVVQYLLSNGQMDVNCQDDGGWTPMIWATEYKHVDLVKLLLSKGSDINIRDNEENICLHWAAFSGCVDIAEILLAAKCDLHAVNIHGDSPLHIAARENRYDCVVLFLSRDSDVTLKNKEGETPLQCASLNSQVWSALQMSKALQDSAPDRPSPVERIVSRDIARGYERIPIPCVNAVDSEPCPSNYKYVSQNCVTSPMNIDRNITHLQYCVCIDDCSSSNCMCGQLSMRCWYDKDGRLLPEFNMAEPPLIFECNHACSCWRNCRNRVVQNGLRARLQLYRTRDMGWGVRSLQDIPPGTFVCEYVGELISDSEADVREEDSYLFDLDNKDGEVYCIDARFYGNVSRFINHHCEPNLVPVRVFMAHQDLRFPRIAFFSTRLIEAGEQLGFDYGERFWDIKGKLFSCRCGSPKCRHSSAALAQRQASAAQEAQEDGLPDTSSAAAADPL
modifications: left off: HA, end not stated, kept
methylation of hDNMT3A in cells [1]: markedly increased

B7: GLP K209R: HA–GLP K209R mutant (protein)
chain: B6 chain with K209R
modifications: left off: HA, end not stated, kept
MPP8–GLP interaction in cells [2]: had little effect

B8: GLP K205R: HA–GLP K205R mutant (protein)
chain: B6 chain with K205R
modifications: left off: HA, end not stated, kept
MPP8–GLP interaction in cells [2]: impairs GLP–MPP8 interaction in cells

B9: GLP K199R: HA–GLP K199R mutant (protein)
chain: B6 chain with K199R
modifications: left off: HA, end not stated, kept
MPP8–GLP interaction in cells [2]: had little effect
